Assay results published in article PMC4331064 (Investigational new drugs, 2010).

How the values were obtained:
[1] = Phase I plasma pharmacokinetics of ENMD-1198 in cancer patients
[2] = tested on: patients with advanced cancer; assay: Phase I dose-escalation safety and tolerability; type: in vivo, human
How it was run: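 Single-center oral once-daily escalation. Part A used 3+3 cohorts starting at 1/12th of the allometrically scaled rat LOAEL. Part B used single-patient cohorts, expanded to 3+3 after ≥Grade 2 drug-related toxicity in cycle 1. AEs were graded by NCI CTCAE v3. DLT was a treatment-related Grade ≥3 nonhematologic or Grade ≥4 hematologic cycle-1 AE. MTD was the next lower dose after ≥2 DLTs in a cohort.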

[3] = single oral dose 425 mg/m^2/day, n=5

SMILES: COc1cc2c(cc1C(N)=O)CC[C@@H]1[C@@H]2CC[C@]2(C)C=CC[C@@H]12 [ENMD-1198, 2-methoxyestra-1,3,5(10)16-tetraene-3-carboxamide]
- Accumulation after multiple doses ([1]; human, in vivo): 3 fold
- Dose proportionality of plasma exposures ([1]; human, in vivo): increased proportionally with dose
- Mean terminal half-life ([1]; human, in vivo): 15 h
- Tmax ([1]; human, in vivo, po): 1 to 2 h
- AUC0–24hr ([1]; human, in vivo, po, 5 mg/m2): 312.35 ± 175.38 ng·h/mL
- Cmax ([1]; human, in vivo, po, 5 mg/m2): 68.75 ± 48.50 ng/mL
- Half-life ([1]; human, in vivo, po, 5 mg/m2): 12.16 ± 4.22 h
- Tmax ([1]; human, in vivo, po, 5 mg/m2): 1.25 ± 0.50 h
- AUC0–24hr ([1]; human, in vivo, po, 10 mg/m2): 1073.83 ± 156.28 ng·h/mL
- Cmax ([1]; human, in vivo, po, 10 mg/m2): 141.20 ± 28.47 ng/mL
- Half-life ([1]; human, in vivo, po, 10 mg/m2): 10.57 ± 4.42 h
- Tmax ([1]; human, in vivo, po, 10 mg/m2): 1.67 ± 0.58 h
- AUC0–24hr ([1]; human, in vivo, po, 20 mg/m2): 2138.07 ± 384.60 ng·h/mL
- Cmax ([1]; human, in vivo, po, 20 mg/m2): 418.66 ± 72.53 ng/mL
- Half-life ([1]; human, in vivo, po, 20 mg/m2): 11.03 ± 1.85 h
- Tmax ([1]; human, in vivo, po, 20 mg/m2): 1.33 ± 0.58 h
- AUC0–24hr ([1]; human, in vivo, po, 30 mg/m2): 3914.43 ± 1336.73 ng·h/mL
- Cmax ([1]; human, in vivo, po, 30 mg/m2): 677.80 ± 125.78 ng/mL
- Half-life ([1]; human, in vivo, po, 30 mg/m2): 19.45 ± 7.66 h
- Tmax ([1]; human, in vivo, po, 30 mg/m2): 1.00 ± 0.00 h
- AUC0–24hr ([1]; human, in vivo, po, 40 mg/m2): 3616.23 ± 1880.32 ng·h/mL
- Cmax ([1]; human, in vivo, po, 40 mg/m2): 675.83 ± 280.76 ng/mL
- Half-life ([1]; human, in vivo, po, 40 mg/m2): 8.98 ± 4.22 h
- Tmax ([1]; human, in vivo, po, 40 mg/m2): 1.33 ± 0.58 h
- AUC0–24hr ([1]; human, in vivo, po, 60 mg/m2): 4901.00 ng·h/mL
- Cmax ([1]; human, in vivo, po, 60 mg/m2): 1032.20 ng/mL
- Half-life ([1]; human, in vivo, po, 60 mg/m2): 11.82 h
- Tmax ([1]; human, in vivo, po, 60 mg/m2): 1.00 h
- AUC0–24hr ([1]; human, in vivo, po, 120 mg/m2): 10387.00 ng·h/mL
- Cmax ([1]; human, in vivo, po, 120 mg/m2): 1823.10 ng/mL
- Half-life ([1]; human, in vivo, po, 120 mg/m2): 10.66 h
- Tmax ([1]; human, in vivo, po, 120 mg/m2): 1.00 h
- AUC0–24hr ([1]; human, in vivo, po, 180 mg/m2): 14789.00 ng·h/mL
- Cmax ([1]; human, in vivo, po, 180 mg/m2): 2904.10 ng/mL
- Half-life ([1]; human, in vivo, po, 180 mg/m2): 29.80 h
- Tmax ([1]; human, in vivo, po, 180 mg/m2): 1.00 h
- AUC0–24hr ([1]; human, in vivo, po, 240 mg/m2): 16277.00 ng·h/mL
- Cmax ([1]; human, in vivo, po, 240 mg/m2): 2559.90 ng/mL
- Half-life ([1]; human, in vivo, po, 240 mg/m2): 16.15 h
- Tmax ([1]; human, in vivo, po, 240 mg/m2): 1.00 h
- AUC0–24hr ([1]; human, in vivo, po, 320 mg/m2): 42184.00 ng·h/mL
- Cmax ([1]; human, in vivo, po, 320 mg/m2): 3851.00 ng/mL
- Half-life ([1]; human, in vivo, po, 320 mg/m2): 9.70 h
- Tmax ([1]; human, in vivo, po, 320 mg/m2): 2.00 h
- AUC0–24hr ([1]; human, in vivo, po, 550 mg/m2): 45223.33 ± 18198.49 ng·h/mL
- Cmax ([1]; human, in vivo, po, 550 mg/m2): 4319.67 ± 2006.78 ng/mL
- Half-life ([1]; human, in vivo, po, 550 mg/m2): 17.93 ± 4.11 h
- Tmax ([1]; human, in vivo, po, 550 mg/m2): 1.67 ± 0.58 h
- AUC0–24hr [1, 3]: 24816.06 ± 14612.08 ng·h/mL
- Cmax [1, 3]: 2420.94 ± 1098.82 ng/mL
- Half-life [1, 3]: 18.40 ± 13.04 h
- Tmax [1, 3]: 6.20 ± 9.96 h
- Drug-related Grade 3/4 toxicities ([2]; 5–425 mg/m^2/d dose range): No drug-related Grade 3/4 toxicities
- Recommended phase II dose (RP2D) ([2]; oral once daily): 425 mg/m^2/d
- Maximum tolerated dose (MTD) ([2]; oral once daily, cancer patients): 425 mg/m^2/day
- Life-threatening AEs or treatment-related deaths ([2]; whole study): No life-threatening AEs or treatment-related deaths
